The values that follow come from paper PMC8210293 (Experimental and Therapeutic Medicine, 2021).

Structures are written as SMILES.

What all share (type): in vitro ADME
Experiment [1] addresses T1, recombinant human UGT1A9 (Homo sapiens, UniProt O60656).
T1 sequence (O60656 26-530): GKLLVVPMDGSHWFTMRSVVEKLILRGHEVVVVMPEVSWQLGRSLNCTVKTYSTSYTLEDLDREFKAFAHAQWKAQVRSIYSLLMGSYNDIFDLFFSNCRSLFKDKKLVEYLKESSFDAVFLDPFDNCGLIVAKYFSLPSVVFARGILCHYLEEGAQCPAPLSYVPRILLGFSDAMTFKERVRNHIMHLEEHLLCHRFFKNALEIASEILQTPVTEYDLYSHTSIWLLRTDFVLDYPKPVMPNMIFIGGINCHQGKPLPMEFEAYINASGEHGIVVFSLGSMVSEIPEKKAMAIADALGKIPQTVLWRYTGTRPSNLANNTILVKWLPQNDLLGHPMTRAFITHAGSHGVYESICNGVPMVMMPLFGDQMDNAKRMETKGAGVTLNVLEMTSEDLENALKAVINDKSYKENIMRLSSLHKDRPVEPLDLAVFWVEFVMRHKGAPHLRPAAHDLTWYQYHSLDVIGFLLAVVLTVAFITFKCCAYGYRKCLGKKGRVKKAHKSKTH
Nature of the experiment: Inhibition of recombinant UGT1A9-catalyzed 4-MU glucuronidation. Put shortly: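 UGT1A9 incubations used recombinant human enzyme from baculovirus-insect cells (0.05 mg/ml), 30 µM 4-MU, 5 mM UDPGA, 5 mM MgCl2, 50 mM Tris-HCl pH 7.4, DMSO <0.5%. Preincubated 5 min at 37 °C, UDPGA-started, run 30 min, stopped with cold methanol plus internal standard. 4-MU-G by LC-MS/MS MRM. Remaining activity vs blank at 50 µM. […] Ki and type from model fits and Lineweaver-Burk/Dixon plots.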

The target in experiment [2] is T2, recombinant human UGT1A3 (Homo sapiens, UniProt P35503).
T2 sequence (P35503 29-534): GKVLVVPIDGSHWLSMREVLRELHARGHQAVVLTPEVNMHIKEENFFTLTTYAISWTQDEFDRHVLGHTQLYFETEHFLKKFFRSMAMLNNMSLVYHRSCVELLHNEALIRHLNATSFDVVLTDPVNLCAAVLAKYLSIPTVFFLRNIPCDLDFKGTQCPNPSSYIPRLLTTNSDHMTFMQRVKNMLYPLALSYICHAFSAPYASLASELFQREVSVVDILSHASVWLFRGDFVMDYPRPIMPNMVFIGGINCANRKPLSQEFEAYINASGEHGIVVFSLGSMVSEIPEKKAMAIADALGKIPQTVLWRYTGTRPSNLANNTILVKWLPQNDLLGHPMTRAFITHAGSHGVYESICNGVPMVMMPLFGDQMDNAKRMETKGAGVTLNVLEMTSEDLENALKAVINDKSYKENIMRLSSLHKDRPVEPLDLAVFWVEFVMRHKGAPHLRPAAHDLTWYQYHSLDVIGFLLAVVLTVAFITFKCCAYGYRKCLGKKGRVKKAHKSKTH
The experiment can be described thus: Inhibition of recombinant UGT1A3-catalyzed 4-MU glucuronidation. Particulars: for Ki: UGT1A3. The method, boiled down: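 Insect-cell-expressed recombinant human UGT1A3 (0.05 mg/ml), 1,200 µM 4-MU, 5 mM UDPGA, 5 mM MgCl2, 50 mM Tris-HCl pH 7.4, DMSO <0.5%. Preincubated 5 min at 37 °C, UDPGA-initiated, run 120 min, quenched with cold methanol plus internal standard. 4-MU-G by LC-MS/MS MRM. Remaining activity vs blank at 50 µM. […] Ki from inhibition-model fits and Lineweaver-Burk/Dixon plots.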

Experiment [3] has as its target T3, recombinant human UGT1A1 (Homo sapiens, UniProt P22309).
T3 sequence (P22309 26-533): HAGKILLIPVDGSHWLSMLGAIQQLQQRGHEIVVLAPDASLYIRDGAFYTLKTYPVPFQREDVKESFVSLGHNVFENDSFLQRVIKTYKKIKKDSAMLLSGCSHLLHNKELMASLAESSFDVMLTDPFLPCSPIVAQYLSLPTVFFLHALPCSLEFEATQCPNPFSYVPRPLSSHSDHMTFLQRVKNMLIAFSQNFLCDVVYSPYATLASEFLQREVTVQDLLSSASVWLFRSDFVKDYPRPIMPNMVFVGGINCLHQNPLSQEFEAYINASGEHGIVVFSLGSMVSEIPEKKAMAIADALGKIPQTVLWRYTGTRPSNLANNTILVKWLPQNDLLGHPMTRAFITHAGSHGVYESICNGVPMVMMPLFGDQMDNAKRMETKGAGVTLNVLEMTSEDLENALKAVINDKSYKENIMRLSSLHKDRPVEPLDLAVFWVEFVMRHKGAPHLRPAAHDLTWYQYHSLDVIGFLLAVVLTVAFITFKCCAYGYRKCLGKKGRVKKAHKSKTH
Nature of the experiment: Inhibition of recombinant UGT1A1-catalyzed 4-MU glucuronidation. The method, boiled down: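 Recombinant human UGT1A1 from baculovirus-infected insect cells (0.125 mg/ml), 30 µM 4-MU, 5 mM UDPGA, 5 mM MgCl2, 50 mM Tris-HCl pH 7.4, DMSO <0.5%. Preincubated 5 min at 37 °C, started with UDPGA, run 120 min, stopped with cold methanol plus internal standard. 4-MU-G measured by LC-MS/MS MRM. Remaining activity vs blank at 50 µM. […] Ki by model fitting. Type from Lineweaver-Burk/Dixon plots.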

For experiment [4], the target named is T4, recombinant human UGT1A6 (Homo sapiens, UniProt P19224).
T4 sequence (P19224 27-532): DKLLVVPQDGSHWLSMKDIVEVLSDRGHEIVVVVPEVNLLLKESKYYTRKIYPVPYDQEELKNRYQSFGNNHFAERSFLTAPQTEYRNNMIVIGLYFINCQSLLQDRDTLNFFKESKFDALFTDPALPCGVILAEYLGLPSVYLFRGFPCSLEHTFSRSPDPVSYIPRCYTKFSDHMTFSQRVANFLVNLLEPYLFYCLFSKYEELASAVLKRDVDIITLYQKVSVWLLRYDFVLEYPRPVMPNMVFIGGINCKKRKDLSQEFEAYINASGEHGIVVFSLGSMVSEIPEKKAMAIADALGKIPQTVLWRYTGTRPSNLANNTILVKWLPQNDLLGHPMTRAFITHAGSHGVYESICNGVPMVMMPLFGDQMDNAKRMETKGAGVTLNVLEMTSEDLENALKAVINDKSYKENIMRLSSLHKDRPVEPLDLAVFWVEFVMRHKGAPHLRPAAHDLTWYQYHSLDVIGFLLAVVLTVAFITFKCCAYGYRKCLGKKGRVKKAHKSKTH
The experiment can be described thus: Inhibition of recombinant UGT1A6-catalyzed 4-MU glucuronidation. The conditions noted are these: Dixon and Lineweaver-Burk plots.

As to `O=c1c(O)c(-c2ccc(O)c(O)c2)oc2cc(O)cc(O)c12` [Quercetin, 3,3',4',5,7-pentahydroxyflavone], the values for the IC50 in experiment [1], in experiment [2] and in experiment [3] were 2810 nM, 10600 nM and 7470 nM, respectively. The Ki is 510 nM in experiment [1]; 1000 to 10000 nM in experiment [2] (Inhibitory potential class based on Ki); 1600 nM in experiment [2] (Ki, second plot of Lineweaver-Burk slopes); 1000 to 10000 nM in experiment [3] (Inhibitory potential class based on Ki, UGT1A1). In addition, the Inhibition type result in experiment [1] (UGT1A9, Dixon and Lineweaver-Burk plots) was “competitive inhibition”; in experiment [3] (UGT1A1, Dixon and Lineweaver-Burk plots) it was “non-competitive inhibition”; in experiment [4], “non-competitive inhibition”.
